Results reported in publication PMC11583631 (RSC Advances, 2024).
Where two headings read alike, the source gives them in different places.

What was measured:
[1] = tested on: bacterial tyrosinase enzyme; experiment: in vitro bacterial tyrosinase inhibition assay; assay type: biochemical; conditions: L-tyrosine substrate; for Percentage inhibition: 37 °C, absorbance 475 nm; for IC50: by extrapolation of the graph
[2] = target: bacterial tyrosinase enzyme; conditions: standard inhibitors; ref [50]; cited from earlier work
tyrosinase enzyme = experiment: kinetic studies; assay type: biochemical, bacterial; conditions: Lineweaver–Burk and Dixon plots, tyrosine 0.1–1 mM
Procedure, shortened: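 Isolated bacterial tyrosinase; pre-incubation and measurement timing as in the main inhibition assay. Lineweaver–Burk: 1/V vs 1/[S]. Ki (EI) and Ki′ (ESI) from secondary plots of slope and intercept vs inhibitor concentration. Dixon plot (1/V vs inhibitor concentration) confirmed inhibition type.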

Row | Compound | Percentage inhibition [1] | IC50 [1] | type of inhibition (tyrosinase enzyme) | IC50 [2]
1 | COc1ccccc1NC(=O)CSc1nnc(-c2cc3c(ccc4ccccc43)o2)n1-c1ccccc1 [20g, N-(2-methoxyphenyl)-2-((5-(naphtho[2,1-b]furan-2-yl)-4-phenyl-4H-1,2,4-triazol-3-yl)thio)acetamide] | 5.40 ± 0.05 | 12.9 ± 0.15 µM | – | –
2 | O=C(CSc1nnc(-c2cc3c(ccc4ccccc43)o2)n1-c1ccccc1)N1CCOCC1 [20i, 1-Morpholino-2-((5-(naphtho[2,1-b]furan-2-yl)-4-phenyl-4H-1,2,4-triazol-3-yl)thio)ethanone] | 30.55 ± 0.1 | 1.99 ± 0.07 µM | – | –
3 | O=C(CSc1nnc(-c2cc3c(ccc4ccccc43)o2)n1-c1ccccc1)Nc1ccccc1Cl [20f, N-(2-chlorophenyl)-2-((5-(naphtho[2,1-b]furan-2-yl)-4-phenyl-4H-1,2,4-triazol-3-yl)thio)acetamide] | 32.34 ± 0.07 | 0.51 ± 0.12 µM | non-competitively | –
4 | CCN(CC)C(=O)CSc1nnc(-c2cc3c(ccc4ccccc43)o2)n1-c1ccccc1 [20j, N,N-diethyl-2-((5-(naphtho[2,1-b]furan-2-yl)-4-phenyl-4H-1,2,4-triazol-3-yl)thio)acetamide] | 2.61 ± 0.50 | 23.03 ± 0.18 µM | – | –
5 | COc1ccc(OC)c(NC(=O)CSc2nnc(-c3cc4c(ccc5ccccc54)o3)n2-c2ccccc2)c1 [20d, N-(2,5-dimethoxyphenyl)-2-((5-(naphtho[2,1-b]furan-2-yl)-4-phenyl-4H-1,2,4-triazol-3-yl)thio)acetamide] | 22.77 ± 0.17 | – | – | –
6 | CCCCc1ccc(NC(=O)CSc2nnc(-c3cc4c(ccc5ccccc54)o3)n2-c2ccccc2)cc1 [20a, N-(4-butylphenyl)-2-((5-(naphtho[2,1-b]furan-2-yl)-4-phenyl-4H-1,2,4-triazol-3-yl)thio)acetamide] | 22.84 ± 0.05 | – | – | –
7 | O=C(CSc1nnc(-c2cc3c(ccc4ccccc43)o2)n1-c1ccccc1)Nc1ccc(F)cc1 [20h, N-(4-fluorophenyl)-2-((5-(naphtho[2,1-b]furan-2-yl)-4-phenyl-4H-1,2,4-triazol-3-yl)thio)acetamide] | 13.92 ± 0.11 | 9.36 ± 0.06 µM | – | –
8 | Cc1ccc(C)c(NC(=O)CSc2nnc(-c3cc4c(ccc5ccccc54)o3)n2-c2ccccc2)c1 [20b, N-(2,5-dimethylphenyl)-2-((5-(naphtho[2,1-b]furan-2-yl)-4-phenyl-4H-1,2,4-triazol-3-yl)thio)acetamide] | 31.40 ± 0.25 | – | – | –

The next lines start with results.

Row | Percentage inhibition [1] | IC50 [1] | type of inhibition (tyrosinase enzyme) | Compound | IC50 [2]
9 | 6.80 ± 0.58 | – | – | O=c1cc(CO)occ1O [Kojic acid, reference compound] | 30.3 ± 0.75 µM
10 | 58.66 ± 1.00 | – | – | O=C1O[C@H]([C@@H](O)CO)C(O)=C1O [Ascorbic acid, reference compound] | 11.5 ± 1 µM
11 | 22.62 ± 0.30 | – | – | CCNC(=O)CSc1nnc(-c2cc3c(ccc4ccccc43)o2)n1-c1ccccc1 [20c, N-ethyl-2-((5-(naphtho[2,1-b]furan-2-yl)-4-phenyl-4H-1,2,4-triazol-3-yl)thio)acetamide] | –
